In data set [1] the test system is L1210. Kind of data set: Inhibitory concentration against growth of murine L1210 cells at 96 hours. The format is functional, cell-based. The settings on record: Mus musculus, L1210, 96 h. Put shortly:
(§1)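 Proliferation of murine leukemia L1210 cells measured after 48 h or 96 h exposure. IC50 reported as the mean of at least two experiments. Variation from the mean was typically 10–25% for the 96-h values.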

Data set [2] relates to L1210. Kind of data set: Ability to compete with [3H]SPD for the polyamine transport apparatus in L1210 cells. The format is functional, cell-based, Mus musculus.
A short description of data set [3]: Iron clearing efficiency in bile of rodents following a subcutaneous dosage of 300 umol/kg. The format is functional. In a few lines:
(§2)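 Bile-duct-cannulated rats given a subcutaneous dose of 300 µmol/kg, equivalent in iron-binding capacity to 450 µmol/kg of the 3:1 ligands. Chelator-induced iron excretion measured in both bile and urine. Bile collected as multiple samples to follow excretion kinetics.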

Data set [4] can be described thus: Iron clearing efficiency in bile-duct-cannulated rodents following a subcutaneous dosage of 300 umol/kg. The format is functional. In a few lines: as §2
A short description of data set [5]: Iron clearing efficiency in urine of rodents following a subcutaneous dosage of 300 umol/kg. In kind it is functional. Put shortly:
as §2

Data set [6] concerns L1210. Kind of data set: Intracellular concentration was determined in murine L1210 cells after treatment with 100 uM compound for 48 hrs. In kind it is functional, cell-based. The settings on record: Mus musculus. Put shortly:
(§3)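 Murine leukemia L1210 cells exposed to the compound, 48 h unless another time is indicated. Intracellular level measured as pmol/10^6 cells. Converted to concentration using about 1 µL volume per 10^6 untreated cells.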

Data set [7] deals with L1210. Kind of data set: Intracellular concentration was determined in murine L1210 cells after treatment with 100 uM compound for 4 hrs. In kind it is functional, cell-based. The settings on record: Mus musculus. In a few lines:
as §3

Data set [8] relates to L1210. Kind of data set: Inhibitory concentration against growth of murine L1210 cells at 48 hours. In kind it is functional, cell-based. The settings on record: Mus musculus, L1210, 48 h. In a few lines: as §1
Data set [9] has as its system L1210. Kind of data set: Ratio of intracellular concentration to that of treatment concentration in L1210 cells. In kind it is functional, Mus musculus.
Data set [10] in a line: Iron clearing efficiency in urine of rodents following a subcutaneous dosage of 450 umol/kg. In kind it is ADME. To be noted: rodentia, in vivo, sc. Put shortly: (§4)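 Bile-duct-cannulated rat model. Drug given sc at 450 µmol/kg, set for equivalent iron-binding capacity. Chelator-promoted iron excretion measured in both bile and urine. Multiple bile samples collected, so the kinetics of iron excretion could be followed.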

Data set [11] can be described thus: Iron clearing efficiency in bile-duct-cannulated rodents following a subcutaneous dosage of 450 umol/kg (iron excretion delayed until ~18 hours after administration). The format is functional.
The nature of data set [12]: Iron clearing efficiency in bile of rodents following a subcutaneous dosage of 450 umol/kg. The format is ADME. To be noted: rodentia, in vivo, sc. Put shortly: as §4
The test system of data set [13] is L1210. Kind of data set: Intracellular concentration was determined in murine L1210 cells after treatment with 0.2 uM compound for 48 h. The format is functional, cell-based. To be noted: Mus musculus. Put shortly: as §3
Data set [14] is described as follows: Iron clearing efficiency in bile-duct-cannulated rodents following a subcutaneous dosage of 450 umol/kg. In kind it is ADME. To be noted: rodentia, in vivo, sc. In a few lines: as §4
Data set [15] deals with L1210. As to the kind of experiment: Intracellular concentration was determined in murine L1210 cells after treatment with 50 uM compound for 48 h. The format is functional, cell-based. The settings on record: Mus musculus. In a few lines:
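Murine leukemia L1210 cells exposed to compound for 48 h unless otherwise indicated. Intracellular concentration expressed as pmol/10^6 cells; 10^6 untreated cells taken as about 1 µL volume. Mean of at least two or three experiments, variation typically less than 10%.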

Data set [16] relates to L1210. Kind of data set: Intracellular concentration was determined in murine L1210 cells after treatment with 30 uM compound for 48 h. The format is functional, cell-based. The settings on record: Mus musculus. In a few lines: as §3
For data set [17], the system named is L1210. As to the kind of experiment: Intracellular concentration was determined in murine L1210 cells after treatment with 100 uM compound for 48 h. The format is functional, cell-based. The settings on record: Mus musculus. In a few lines: as §3

For `CCOC(=O)[C@@]1(C)CSC(c2ccc(OCCCCNCCCNCCCN)cc2O)=N1`, the IC50 in the data set with L1210 [1] and with L1210 [8] was 1.5 µM in each case. Besides, the Ki in the data set on L1210 [2] turned out to be 5.7 µM. Also, the Efficiency in data set [3] was 97%; in [4] it was 13.6%; in data set [5], 3%. In addition, the Concentration (pmol/10E6 cells) with L1210 [6] was 947; in the data set on L1210 [7] it was 2980.

For `C[C@]1(C(=O)O)CSC(c2ccc(OCCCCNCCCNCCCN)cc2O)=N1`, the IC50 with L1210 [1] and with L1210 [8] was 40 µM each time. The compound further registered a Ki in the data set on L1210 [2] of 73 µM. The Efficiency in data set [3] is given as 99%; in [4], 9.2%; in data set [5], 1%. Moreover, in the data set with L1210 [9], the Ratio is 0.7. The same compound displayed a Concentration (pmol/10E6 cells) in the data set with L1210 [7] of 71.

As to `Cc1c(O)c(=O)ccn1CCCNCCCCNCCCN`, the Efficiency in data set [10] is reported as 47%; in data set [11] it was less than 0.5%; in data set [12] it was 53%; in data set [14] it was 1.8%. Further, affinity with L1210 [2] was put at a Ki of 3.7 µM. The compound further had a Concentration (pmol/10E6 cells) in the data set with L1210 [13] of 390. In addition, the Ratio in the data set with L1210 [9] worked out at 1950. In the data set with L1210 [8], this compound had an IC50 of 0.2 µM.

For `Cc1c(O)c(=O)ccn1C` [DEFERIPRONE], the values for the Efficiency in data set [10], in data set [12] and in data set [14] were 26%, 74% and 2.2%, respectively. Moreover, the half-maximal inhibitory concentration (IC50) with L1210 [1] was found to be 55 µM; with L1210 [8] it was 46 µM. For the same compound, in the data set on L1210 [2], the Ki was greater than 500 µM. Further, in the data set with L1210 [15], the Concentration (pmol/10E6 cells) was 1. Moreover, the Ratio with L1210 [9] came to 0.02.

Consider `CCNCCCNCCCCNCCCNCC` [BIS(ETHYL)SPERMINE], for which the Concentration (pmol/10E6 cells) in the data set on L1210 [16] stood at 400. For the same compound, in the data set with L1210 [9], the Ratio is 13.3.

Consider `C[C@]1(C(=O)O)CSC(c2ccc(O)cc2O)=N1` [DEFERITRIN], for which the IC50 in the data set on L1210 [1] was 20 µM; in the data set on L1210 [8], 19 µM. This compound yielded a Ki in the data set on L1210 [2] greater than 500 µM. Also, the Efficiency is on record as 93% in data set [3], 1.1% in [4] and 7% in data set [5]. Further, the Ratio with L1210 [9] was less than 0.5. In the data set on L1210 [17], the Concentration (pmol/10E6 cells) was less than 50.

In the data set on L1210 [1], `FC(F)(F)CNCCCNCCCCNCCCNCC(F)(F)F` gave an IC50 greater than 100 µM. Besides, the Ratio in the data set with L1210 [9] was less than 0.2. In addition, the Concentration (pmol/10E6 cells) in the data set with L1210 [17] is less than 20.

Take `NCCCNCCCCNCCCNC(=O)c1ccc(C(=O)O)cc1`: the IC50 with L1210 [1] and in the data set on L1210 [8] was greater than 100 µM each time. This compound also had a Ki in the data set on L1210 [2] of 27 µM. In addition, the Ratio in the data set on L1210 [9] is on record as less than 0.7. The Concentration (pmol/10E6 cells) in the data set on L1210 [17] was less than 70.

On to `COC(=O)c1ccc(C(=O)NCCCNCCCCNCCCN)cc1`, for which the IC50 in the data set on L1210 [1] and in the data set on L1210 [8] was greater than 100 µM in each case. In addition, the Ki in the data set with L1210 [2] came to 3.1 µM. For the same compound, the Concentration (pmol/10E6 cells) in the data set with L1210 [6] was 430. Also, the Ratio with L1210 [9] was 4.3.

The values above are taken from ChEMBL document CHEMBL1144451, “Polyamine-vectored iron chelators: the role of charge” (J Med Chem, 2005).
